Shown are actives, neighbours in structure and some others; about 1.5% of the full set was active somewhere.
CCR6 antagonist – antagonists of human CCR6 receptor | CHO-K1 CCR6 PathHunter beta-arrestin, luminescence, CCL20-stimulated | inhibition, % at 20 µM | P51684 | actives 0.49% (n = 340,000);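 active = compounds whose inhibition of the agonist-driven luminescence signal at 20 µM reaches about 50%, limit read from the data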;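 also: cells stimulated with CCL20 at 14 nM final; plate controls were DMSO with CCL20 for no effect and DMSO without agonist for full effect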
APJ agonist – APJ receptor agonism | P35414 | CHO-K1 APJ PathHunter beta-arrestin, luminescence; 0% DMSO wells, 100% apelin | activation, % at 20 µM | actives 0.11% (n = 330,000);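 active = activation more than six SD over the plate average, tested at 20 µM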;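 also: 0% = DMSO alone and 100% = apelin-13 at 10 nM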
Target sequence (P35414 whole entry, looked up): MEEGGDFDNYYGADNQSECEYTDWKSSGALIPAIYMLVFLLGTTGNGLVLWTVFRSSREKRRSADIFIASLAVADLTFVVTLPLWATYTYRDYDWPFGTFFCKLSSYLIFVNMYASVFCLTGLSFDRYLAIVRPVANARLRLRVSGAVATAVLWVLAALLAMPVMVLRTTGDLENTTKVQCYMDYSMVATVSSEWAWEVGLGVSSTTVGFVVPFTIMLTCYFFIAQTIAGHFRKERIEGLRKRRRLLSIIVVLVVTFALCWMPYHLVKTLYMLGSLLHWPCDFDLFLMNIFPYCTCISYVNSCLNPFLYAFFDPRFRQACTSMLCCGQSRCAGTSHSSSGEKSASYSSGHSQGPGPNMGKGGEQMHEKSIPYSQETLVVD
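Material: engineered CHO-K1 APJ arrestin reporter cells; amount: 1000 CHO-K1 reporter cells seeded per well; incubation: compound stimulation 90 min at 25 °C, detection 60 min; signal: luminescent beta-gal fragment complementation, chemiluminescent substrate; read-out basis: APJ agonist activity; controls: DMSO-only wells as negative, 10 nM Apelin-13 as positive control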
CXCR6 inh – blocks human CXCR6 beta-arrestin recruitment; O00574; CHO-K1 PathHunter CXCR6 beta-arrestin, luminescence; inhibition, % at 20 µM; actives 0.36% (n = 360,000); in the data active = inhibition above about 34%, passing the limit was not always enough;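 also: antagonist mode with CXCL16 agonist at 10 nM final; 0% = 10 nM CXCL16 with DMSO and 100% = unstimulated wells without agonist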
EBI2 antag – antagonists of human EBI2 receptor | actives 0.81% (n = 360,000) | P32249 | AID 651636 | EBI2 beta-arrestin recruitment, luminescence, 7a,25-OHC stimulated | inhibition, % at 5 µM; in the data active = inhibition above about 38%;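 also: enzyme fragment complementation signal reports receptor beta-arrestin coupling in cells; 0% = agonist plus DMSO wells and 100% = wells without agonist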
APJ antagonist – antagonists of human APJ apelin receptor; inhibition, % at 20 µM; AID 2521; P35414; actives 0.32% (n = 330,000); CHO-K1 APJ beta-arrestin complementation, luminescence;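 active = inhibition above about 40% at 20 µM, limit read from the data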;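 also: cells challenged with 10 nM apelin-13 agonist together with compound; plate controls were apelin-13 plus DMSO wells for no effect and DMSO wells lacking apelin-13 for full effect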
EBI2 antag conf – EBI2 (human) antagonism, single concentration confirmation; shares compounds with EBI2 antag; EBI2 beta-arrestin luminescence, 7a,25-OHC antagonism; inhibition, % at 5 µM; actives 29% (n = 2,400); AID 651997;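 active = inhibition of at least 50%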
EBI2 ag – EBI2 agonism counter-screen | shares compounds with EBI2 antag | EBI2-expressing cells, agonist mode, luminescence, 60 min; 0% vehicle, 100% 7α,25-dihydroxycholesterol control | activation, % at 5 µM | 2,400 tested, under 10 active | AID 652000;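 active = activation of at least 50%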
bGal counter – inhibits E. coli beta-galactosidase, counter-screen for EBI2 antagonists. shares compounds with EBI2 antag. purified beta-galactosidase, luminescent Galacton Star, 15 min. inhibition, % at 5 µM. actives 1% (n = 2,400);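 active = replicate-average signal at least 3 plate SD below neutral wells, shown as high inhibition, flagging enzyme-inhibiting false positives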;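 also: 0% = DMSO wells with enzyme and 100% = wells lacking enzyme; higher means stronger loss of beta-gal luminescence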
* hit, by the source's call; x = no result given.

SMILES	CCR6 antagonist	APJ agonist	CXCR6 inh	EBI2 antag	APJ antagonist	EBI2 antag conf	EBI2 ag	bGal counter
O=[N+]([O-])c1cccc(CN2CCN(Cc3ccc(Cl)cc3)CC2)c1	11	-3	-9	3	14	x	x	x
Cc1cccc(C)c1-n1nnnc1C(c1cccs1)N1CCC(n2c(=O)[nH]c3ccccc32)CC1 (configuration not stated)	x	x	14	13	x	x	x	x
Clc1ccc(C(c2ccc(Cl)cc2)n2cc[n+](CC(OCc3ccc(Cl)cc3Cl)c3ccc(Cl)cc3Cl)c2)cc1 (configuration not stated)	25	-7	32	7	30	x	x	x
CCCNC(=O)N1[C@H]2CC[C@@H]1C(C(=O)OC)=C(c1ccc(Cl)c(C(F)(F)F)c1)C2	12	-1	5	-4	1	x	x	x
COC(=O)C1=C(c2ccc(Cl)c(C(F)(F)F)c2)C[C@@H]2CC[C@H]1N2C(=O)NCCOc1ccc(OC)cc1	24	-2	6	44*	2	24	-2	-3
CN(C(=O)Oc1ccc(C(=O)c2ccc(Cl)cc2)cc1)c1ccccc1	-8	1	-2	79*	4	56*	-1	-11
CC12C(C(=O)O)C1(c1ccccc1)C2C(=O)O (configuration not stated)	9	x	-9	-5	x	x	x	x
CCC(C)(O)C(=O)OC1C(=O)OC2CC3C(C)=CC(O)C(O)C3(C)C3C4(O)OCC23C1C(C)C4O (configuration not stated)	x	x	-4	1	x	x	x	x
COc1ccc(OCC(=O)N2CCN(Cc3nc4cc([N+](=O)[O-])ccc4n3C)CC2)cc1	-15	1	10	74*	1	38	-2	-8
C#C[C@]1(O)CC[C@H]2[C@@H]3CCC4=Cc5nc6nc7ccccc7n6cc5C[C@]4(C)[C@H]3CC[C@@]21C	15	10	14	27	4	x	x	x
Clc1ccc(OCC#CCN2CCCC2)cc1	2	-2	-1	1	-3	x	x	x
CC12Nc3ccccc3C(=O)N1Cc1cnnn1-c1ccccc12 (configuration not stated)	x	x	-5	-3	x	x	x	x
CC(CC(C)(C)N1CC1)=NNC(=O)Nc1cccc2ccccc12	11	x	-1	-1	x	x	x	x
O=C(COc1ccc2ccccc2c1)N1CCN(Cc2c[nH]c3ccccc23)CC1	6	-4	-25	83*	-12	53*	1	8
CCOC(=O)[C@]12Cc3cc(OC)ccc3[C@H]1N(C)C(=O)c1cc(OC)ccc12	x	x	-4	9	x	x	x	x
CCOC(=O)C1(c2ccccc2)CCN(CCC(=O)Nc2cccc(Br)c2)CC1	14	-2	-7	59*	10	27	0	1
COC(=O)C1=C(c2ccc(OCc3ccccc3)cc2)C[C@@H]2CC[C@H]1N2C(=O)NCc1ccccc1C(F)(F)F	x	x	8	63*	x	23	-1	7
CCC(=O)c1cn(Cc2ccccc2)c2ccccc12	25	-5	3	-1	-20	x	x	x
C=CCN1C(=O)NC(=O)/C(=C/C=C/c2ccccc2)C1=O	1	x	-23	3	x	x	x	x
Cc1ccc(OCC(=O)N2CCN(Cc3ccc4c(c3)OCO4)CC2)cc1C	-3	-3	-3	71*	0	57*	0	-13
CCOC(=O)C1(c2ccccc2)CCN(CCC(=O)Nc2ccc(OC)cc2)CC1	x	x	-1	52*	x	41	4	4
C[C@]12CCC3C(CC[C@H]4C[C@@H](O)CC[C@]34C)C1CC[C@@H]2OC(=O)[C@H](N)CCCCN (some centres not stated)	2	14	-2	0	-1	x	x	x
CCC(C)N1CCN(C(=O)COc2ccc3ccccc3c2)CC1 (configuration not stated)	8	0	2	91*	26	74*	1	5
COc1ccc(CN2CCN(C(=O)COc3ccc4ccccc4c3)CC2)c(OC)c1	13	-4	-6	78*	5	69*	2	8
C=C(C)Cn1c(=O)n(CC2CS2)c2ccccc21 (configuration not stated)	2	-3	-22	-5	4	x	x	x
SMILES	CCR6 antagonist	APJ agonist	CXCR6 inh	EBI2 antag	APJ antagonist	EBI2 antag conf	EBI2 ag	bGal counter
CC12CCC3C(CC=C4CC(O)CCC43C)C1C/C(=C\c1cccc(F)c1)C2=O (configuration not stated)	-17	5	-1	46*	13	5	0	-8
CCc1ccc(OCC(=O)N2CCN(Cc3ccc4c(c3)OCO4)CC2)cc1	-5	-5	-9	82*	4	53*	0	6
Cc1cc(/C=C2\C(=O)NC(=O)N(c3ccc(Cl)cc3)C2=O)c(C)n1-c1sc2c(c1C#N)CCCC2	-12	4	-9	29	7	x	x	x
O=c1c2ccccc2nc(-c2ccccc2)n1-c1ccccc1	1	-1	-8	-8	16	x	x	x
CN(Cc1cccc(-c2ccncc2)c1)C(=O)Oc1ccccc1Cc1ccccc1	x	x	13	18	x	x	x	x
COC1CC2C=C(C)C=CC=CC(=O)NC(c3ccccc3)CC=CCCC(O)CC(=O)C2=C1O (configuration not stated)	x	x	31	-3	x	x	x	x
Cc1ccc(OCC(=O)N2CCN(Cc3cccnc3)CC2)cc1	-5	-1	-11	53*	4	13	-1	-8
O=C1NCN(c2ccccc2)C12CCN(C(c1ccnc3ccccc13)c1nnnn1C1CCCC1)CC2 (configuration not stated)	x	x	-3	8	x	x	x	x
COC(=O)C1=C(c2ccc(F)cc2OCc2ccccc2)C[C@@H]2CC[C@H]1N2C(=O)N1CCC(O)(c2ccc(Cl)cc2)CC1	7	-2	8	52*	1	16	3	-15
CCOC(=O)c1cncn1C(C)c1ccccc1 (configuration not stated)	6	1	-6	48*	-8	36	0	7
Cc1ncoc1C(=O)NCC1=C(c2ccc3ccccc3c2)C[C@@H]2CC[C@H]1N2Cc1ccco1	x	x	6	7	x	x	x	x
CCCNC(=O)c1c(N)n(Cc2ccc3c(c2)OCO3)c2nc3ccccc3nc12	-12	-2	-1	45*	20	36	0	2
O=C(c1cc2cc(F)ccc2[nH]1)N1CCC2(CC1)OCCO2	4	4	-4	41	-53	x	x	x
O=C(N/N=C\C1C(=O)NC(=S)N(c2ccccc2)C1=O)c1ccc(O)cc1 (configuration not stated)	62*	-6	4	-10	-9	x	x	x
CC(=O)OC1C=CC2[C@H]3Cc4ccc(O)c5c4[C@@]2(CCN3C)C1O5 (some centres not stated)	-1	-2	4	0	14	x	x	x
